RanGTP-Impb inh – disruptors of Ran-importin-beta complex formation – biochemical, FRET, CFP-Ran, YFP-importin-beta, homogeneous, primary screen | cell-free CFP-Ran/YFP-importin-beta FRET ratio | inhibition, % (concentration not given with the values) | 300,000 tested, 1.1% active;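 active means more than half of the replicate wells show a fall in the fluorescence ratio signal beyond about 16%, limit read from the data, passing the limit was not always enough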;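 further: 0% = DMSO wells and 100% = Ran loaded with GDP instead of GTP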
RBBP9 inhibitor – blocks human serine hydrolase RBBP9 | recombinant RBBP9, FP-Rh probe fluorescence polarization | 220,000 tested, 0.2% active | O75884 | AID 1515 | inhibition, % at 7.94 µM;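 active means inhibition above the campaign mean of all tested compounds plus 3 SD, cut at about 14% in these data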;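 further: plate controls were DMSO wells with RBBP9 for no effect and wells lacking RBBP9 protein for full effect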
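Assay system: recombinant human RBBP9; Reagent: Serine-hydrolase probe FP-Rh, 375 nM pre-mixing; Doses: 7.94 µM single dose, 0.794% DMSO; Incubation: 30 min then 45 min, 25 °C; Detection: fluorescence polarization (mP), excitation 525 nm, emission 598 nm; Evaluation: percent inhibition from mP, scaled between DMSO and no-protein wells.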
Runt-SMMHC FRET – Runt domain-CBFb-SMMHC interaction inhibition; Q01196+Q13951; Cerulean-Runt/Venus-CBFb-SMMHC FRET ratio 530/480, 1 h; inhibition, % at 20 µM; 220,000 tested, 0.74% active; AID 1434;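 active means mean inhibition across duplicate retests at 20 µM reaching about 50%, limit read from the data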;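 further: 0% = DMSO wells and 100% = wells with excess untagged CBFb-SMMHC; inhibitors lower the FRET ratio by blocking Runt binding to CBFb-SMMHC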
Target sequence (Q01196 whole entry, looked up, the tested form may be a part): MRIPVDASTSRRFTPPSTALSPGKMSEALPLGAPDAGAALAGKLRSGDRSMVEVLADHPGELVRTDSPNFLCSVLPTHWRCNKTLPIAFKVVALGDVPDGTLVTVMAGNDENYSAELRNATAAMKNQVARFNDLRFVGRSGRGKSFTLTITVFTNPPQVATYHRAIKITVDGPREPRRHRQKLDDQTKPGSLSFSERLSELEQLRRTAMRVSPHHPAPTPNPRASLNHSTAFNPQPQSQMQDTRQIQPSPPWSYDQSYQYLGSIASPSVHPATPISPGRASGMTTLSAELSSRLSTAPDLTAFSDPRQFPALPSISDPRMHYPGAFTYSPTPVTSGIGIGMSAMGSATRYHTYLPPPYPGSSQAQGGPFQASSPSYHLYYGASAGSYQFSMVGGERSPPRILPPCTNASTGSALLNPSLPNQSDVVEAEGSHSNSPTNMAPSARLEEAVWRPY
Target sequence (Q13951 whole entry, looked up, the tested form may be a part): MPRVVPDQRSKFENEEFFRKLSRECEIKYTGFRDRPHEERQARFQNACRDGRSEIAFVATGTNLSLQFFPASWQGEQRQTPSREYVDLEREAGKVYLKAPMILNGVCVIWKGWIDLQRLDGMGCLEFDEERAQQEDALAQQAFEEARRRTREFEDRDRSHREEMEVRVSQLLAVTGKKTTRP
M18AAP inhibitor – PfM18AAP enzyme inhibition; recombinant PfM18AAP, H-Glu-NHMec fluorogenic cleavage; inhibition, % at 7.35 µM; 290,000 tested, 1.2% active; AID 1822;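 active means inhibition above the campaign mean inhibition over all tested compounds plus 3 SD, cut at about 28% in these data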;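 further: 0% = plate median of test compound wells and 100% = 2 mM ZnCl2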
Hck Nef HTS – inhibitors of human Hck kinase activated by Nef. inhibition, % at 20 µM. P08631. 220,000 tested, 0.68% active. Recombinant Hck-YEEI plus Nef, Z-Lyte FRET kinase assay;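 active means Hck-Nef kinase inhibition above about 50%, limit read from the data; inactive means inhibition below that limit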;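 further: 0% = DMSO with Hck plus Nef and 100% = Hck alone without Nef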
Runt-CBFb FRET – Runt domain-CBFb interaction inhibition; Q01196+Q13951; Cerulean-Runt/Venus-CBFb FRET ratio 530/480, 1 h; inhibition, % at 20 µM; 220,000 tested, 0.46% active; AID 1496;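 active means inhibition over about 50% at 20 µM in the single-dose screen, limit read from the data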;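 further: 0% = DMSO wells and 100% = excess unlabeled CBFb competitor control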
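Assay system: Cerulean-Runt domain fusion protein, energy donor; Signal: fluorescence energy transfer, 422 nm excitation, 530/480 nm emission; Timing: 1 h compound exposure, room temperature; Control set: unlabeled CBFb; Medium: Tris buffer pH 7.5 with salts and BSA; Compound: single test concentration of 20 µM, 1% DMSO final; Probe or stimulus: Venus-CBFb 100 nM.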
Hck Nef conf – Hck-Nef kinase inhibition, confirmation | calls only at 10 µM | 1,300 tested, 28% active | AID 463188 | shares compounds with Hck Nef HTS | Recombinant Hck-YEEI:Nef, Z-Lyte FRET kinase assay;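 active means average inhibition of at least 50%, with Z-scores no higher than 3 in both the phospho-tyrosine peptide and fluorescence counterscreens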
An asterisk follows results filed as active; i = inactive; u = inconclusive; x = not tested or not shown; + = active, no number. A selection: hits, their analogues and other compounds. The true share with any hit is near 2.9%.

SMILES	RanGTP-Impb inh	RBBP9 inhibitor	Runt-SMMHC FRET	M18AAP inhibitor	Hck Nef HTS	Runt-CBFb FRET	Hck Nef conf
C/C(=N/Nc1nc(C)cc(-c2ccccc2)n1)c1ccco1	-2	0	-3	13	7	2	x
CCc1nc(SCC(=O)Nc2ccc3c(c2)OCCO3)c2oc3ccccc3c2n1	2	-12	-10	2	88*	-4	i
COC(=O)C1=C(C)N(CC2CC2)C(=O)N[C@H]1c1ccccc1	3	x	x	x	x	x	x
O=C(Oc1ccc(Nc2ncnc3ccccc23)cc1)c1cccnc1	0	-3	2	-9	85*	1	+
Cc1ncc(CN2CCC(CO)(CCc3ccccc3)CC2)s1	7	-1	-5	-2	4	0	x
NC(=S)N=Nc1c(O)n(CC(=O)Nc2ccccc2)c2ccccc12	-3	x	x	15	x	x	x
COc1cc(/C=C2\SC(=O)N(CCNC(=O)c3sc4cc(F)ccc4c3Cl)C2=O)cc(OC)c1OC	1	-5	-54	0	55*	-21	x
Cc1ccc(CNC(=O)C2CCCN(S(=O)(=O)c3ccc(-n4cnnn4)cc3)C2)cc1 (stereo unspecified)	-2	x	x	-14	x	x	x
COc1ccc(C(=O)Nn2cnnc2)cc1	0	-2	-2	26	-2	2	x
COC(=O)C1=CN(C)C=C(C(=O)OC)C1c1ccsc1	33*	-2	61*	4	53*	108*	i
O=C(Nc1ccccc1)Nc1snnc1C(=O)Nc1cccc(O)c1	5	-28	-11	-3	60*	-1	+
N=C1C(c2ccccc2)=C(O)CN1CCO	-3	1	1	2	10	0	x
COc1cc2ncnc(NCc3ccc(C)o3)c2cc1OC	3	-7	9	15	78*	13	i
c1ccc(-c2oc3ncnc(NCCCN4CCOCC4)c3c2-c2ccccc2)cc1	6	-8	0	2	61*	1	+
CC(=O)c1ccc(NC(=S)NC(C)c2ccc(Cl)cc2Cl)cc1 (stereo unspecified)	-1	-24	0	3	20	2	x
CCCc1cc(=O)oc2c(C)c(O[C@@H]3O[C@H](CO)[C@@H](O)[C@H](O)[C@H]3O)ccc12	1	x	x	-1	x	x	x
CC1(C(=O)O)Sc2[nH]c(=O)sc2C2c3ccccc3OC(=O)C21 (stereo unspecified)	48*	1	2	30*	-1	13	x
CC(C)(C)n1nc(-c2ccc(F)cc2)c2c(N)ncnc21	u	-6	-68	5	109*	2	+
Cc1ccc(C2N(C)C(=O)c3ccccc3N2C)cc1 (stereo unspecified)	1	x	x	-1	x	x	x
O=C(Nn1cnnc1)C1CCCN1S(=O)(=O)c1ccc(F)cc1 (stereo unspecified)	4	1	0	9	1	-2	x
O=C(c1ccco1)N(Cc1ccc2c(c1)OCO2)Cc1cc2cc3c(cc2[nH]c1=O)OCO3	0	2	-6	-10	126*	10	i
Cc1ccc2occ(/C=N/NC(=O)[C@@H](N)Cc3ccccc3)c(=O)c2c1	-3	-8	1	11	80*	0	+
COc1cc(/C=C/C(=O)OCC(=O)Nc2ccc(C)cc2[N+](=O)[O-])ccc1O	4	-6	-6	-17	60*	-2	i
COc1cc2ncnc(NCc3ccccc3Cl)c2cc1OC	12	-5	-1	2	74*	-3	x
CC(C)(C)c1ccccc1NC(=S)NC1CCCC1	-2	x	x	-8	x	x	x
CC(C)N1CCC(=NNC(=O)c2cccs2)CC1	0	x	x	-10	x	x	x
COc1ccc(NS(=O)(=O)c2cc(NC(=O)c3nc4nc(C)cc(C)n4n3)ccc2C)cc1	x	-1	-2	0	14	-6	x
